Measurements reported in paper PMC10461461 (Protein Science : A Publication of the Protein Society, 2023).
Marks after values point to notes of the source that are not given here. Where no end group is shown, it is not given here.

What was measured:
[1] = pH at which 50% of peptides are in the α-helical membrane inserted state; ref Vasquez-Montes et al. (2018); cited from earlier work
[2] = Tryptophan fluorescence emission maximum; format: physicochemical; conditions: POPC LUVs, pH 8.0 and pH 4.0, Trp fluorescence
HSC3 cells = assay: Lactate dehydrogenase release assay; format: cell-based, human; conditions: 10 μM, 1 h, pH 7.4, 5.5 or 5.0, mean ± S.D., n = 3
[3] = Solubility in aqueous buffer; format: physicochemical; conditions: peptides solubilized to 20 μM in 5 mM sodium phosphate pH 8.0
[4] = system: HSC3 cells expressing PTPRJ ectopically; assay: Cell viability assay; format: cell-based, human; conditions: 72 h recovery, MTT, n = 9
Procedure, shortened: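 HSC3 cells engineered to express wild-type PTPRJ, grown in high-glucose DMEM with 10% FBS at 37°C and 5% CO₂, seeded at 5000 cells/well overnight. Peptide in serum-free medium for 5 min at 37°C. Medium then acidified to target pH with citric acid-buffered medium (pH 2.0) for 10 min. Cells washed, then 72 h recovery in complete DMEM. MTT read-out, normalized to medium-only pH 7.4 cells. […]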

[5] = system: EGFR phosphorylation (Tyr-1068 and Tyr-1173) in HSC3 cells expressing wild-type PTPRJ; assay: EGFR Tyr phosphorylation level by immunoblotting; format: cell-based, human; conditions: 10 μM, 10 min, indicated pHs (7.4, 5.5, 5.0), then EGF
Procedure, shortened: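 HSC3 cells engineered to express wild-type PTPRJ, seeded and grown overnight, then serum-starved 2 h. Peptide in serum-free medium for 5 min at 37°C; medium acidified with citrate-buffered medium (pH 2.0) to reach final 10 μM; 10 min at 37°C; then EGF 10 ng/mL for 10 min. Lysates immunoblotted for pY1068, pY1173 and total EGFR; chemiluminescence; densitometric phospho/total ratio, mean values.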

[6] = system: HSC3 cells ectopically expressing PTPRJ; assay: Wound healing scratch assay; format: cell-based, human; conditions: 10 μM, 10 min, n = 8-11
Procedure, shortened: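 PTPRJ-expressing HSC3 monolayers, confluent at 24 h, serum-starved 2 h. Peptide added in serum-free medium at pH 7.4 (5 min, 37°C), then pH lowered with citrate-buffered medium (pH 2.0) to reach final concentration; 10 min exposure. Monolayer scratched, then complete medium with EGF 50 ng/mL, 37°C, 10 h. Closure taken as percent area change from start to end, normalized to cells treated at pH 7.4.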

[7] = system: HSC3 cells ectopically expressing PTPRJ; conditions: 10 μM, 1-h treatment; ref Bloch et al., 2019; cited from earlier work
[8] = system: EGFR phosphorylation (Tyr-1068 and Tyr-1173) in HSC3 cells expressing wild-type PTPRJ; conditions: 10 μM, 1-h treatment; ref Bloch et al., 2019; cited from earlier work

## AAEQNPIYWARYDWLFTTGLLLLDLALLVDADEGG [pHLIP(P20G)]
[1]
  pK50: 7.2 ^b

## AAEQNPIYWARYDWLFTTPLLLLDLALLVDADEGG [pHLIP(WT‐Ala)]
[1]
  pK50: 6.1 ^b

## DDDDDDTTLLLLS DIGA IMWVSLVDLIADADEG [hybrid1]
[2]
  partitioning into the lipid bilayer: does not partition into the lipid bilayer

## DDTTLLLLSEIGAGMWVSLVELIADADEG [hybrid7]
HSC3 cells
  release of LDH (membrane integrity): Neither hybrid7 nor low pH treatment causes a significant release of LDH
[3]
  solubility in aqueous buffer: readily soluble in aqueous buffer
[4]; pH 5.5, 10 μM, 10 min treatment
  cell viability: 20%

## DDTTLLLLSEIGLGMWVSLVELIADADEG [hybrid7‐control]
[5]
  change in EGFR phosphorylation level: no changes in phosphorylation level
[4]; pH 7.4 or 5.5, 10 min treatment
  effect on cell viability: had no effect at either high or acidic pH
[6]; pH 5.0, EGF 50 ng/mL 10 h
  decrease / inhibition in cell migration (wound closure): 30%
[6]; pH 5.5, EGF 50 ng/mL 10 h
  effect on cell migration (wound closure): does not result in any effect

## KKTTLLLL S SIG A IMW V SLVCLIAVKGSNKK [RJbinder]
[7]
  decrease in cell migration: 20%
[8]
  decrease in phosphorylation at Tyr-1068 and Tyr-117: 20%–30%
